The values that follow come from ChEMBL document CHEMBL5030534, “Discovery of Novel Anti-Breast-Cancer Inhibitors by Synergistically Antagonizing Microtubule Polymerization and Aryl Hydrocarbon Receptor Expression” (J Med Chem, 2021).

Series [1] has as its system MCF7. In words: Cell cycle arrest in human MCF7 cells assessed as decrease in Cdc2 protein expression. It is filed as functional, cell-based. Particulars: dose 1-4 nM; call rule not given here. Put shortly:
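MCF-7 seeded 4 × 10⁵ per well for 24 h, then DMSO or compound at 1, 2, 4 nM for 24 h. Lysates protein-normalized to 3 mg/mL by BCA, resolved on 4–20% SDS-PAGE and immunoblotted. Bands quantified relative to β-actin (cell-cycle proteins) or GAPDH (apoptosis proteins); n = 3.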

Series [2] concerns MCF7. In words: Induction of mitochondrial membrane potential loss in human MCF7 cells at 2 nM measured after 24 hrs by JC-1 staining based flow cytometry analysis (reference value: 3.01%). It is filed as functional. In general terms: A flow cytometer gives signals particle by particle.
The nature of series [3]: Toxicity in BALB/c nude mouse xenografted with human MCF7 cells assessed as effect on heart at 0.5 to 1 mg/kg, iv administered every 2 days for 21 days by H and E staining based assay. It counts as organism-based. The settings on record: in vivo, 504 h, dose 0.5-1 mg/kg, time 21 day. Put shortly: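 Nude mice given 6 × 10⁶ MCF-7 cells subcutaneously on right flank; after 7 days randomized, eight per group. iv dosing every 2 days at 0.5 or 1 mg/kg; vehicle 10% DMSO/5% Tween 80/85% saline; paclitaxel 10 mg/kg and CA-4 20 mg/kg references. Body weight every 2 days; killed after 21 days; organs fixed, paraffin-sectioned, H&E stained.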
A general note: In xenograft studies the graft and the host belong to different species.

Series [4] concerns MCF7. In words: Induction of apoptosis in human MCF7 cells assessed as late apoptotic cells at 0.5 nM measured after 24 hrs by Annexin V-FITC and PI staining based flow cytometry assay (reference value: 2.06%). It counts as functional.
For series [5], the system named is MCF7. In words: Induction of apoptosis in human MCF7 cells assessed as necrotic cells at 2 nM measured after 24 hrs in presence of DMBA by Annexin V-FITC and PI staining based flow cytometry assay (reference value: 0.9%). It counts as functional.
Series [6] has as its system MCF7. In words: Cell migration rate in human MCF7 cells at 2 nM incubated for 24 hrs by inverted fluorescence microscopic method (reference value: 11.51%). Particulars: MCF7, 24 h.
The subject of another series is L02. The series is described as follows: Antiproliferative activity against human L-O2 cells assessed as reduction in cell viability incubated for 48 hrs by MTT assay. It counts as cell-based. The settings on record: L02, 48 h. The procedure, abridged:
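Cells seeded at 5 × 10³ per well, incubated overnight, then exposed to a range of compound concentrations for 48 h. MTT added for 4 h, medium replaced with DMSO, absorbance read at 570 nm. MCF-7, L-O2 grown in DMEM; MCF-10A, MCF-7/ADR in RPMI 1640. Three independent runs.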

For a further series, the target named is T1, Cytochrome P450 1A1 (Homo sapiens, UniProt P04798).
T1 sequence (P04798 whole entry): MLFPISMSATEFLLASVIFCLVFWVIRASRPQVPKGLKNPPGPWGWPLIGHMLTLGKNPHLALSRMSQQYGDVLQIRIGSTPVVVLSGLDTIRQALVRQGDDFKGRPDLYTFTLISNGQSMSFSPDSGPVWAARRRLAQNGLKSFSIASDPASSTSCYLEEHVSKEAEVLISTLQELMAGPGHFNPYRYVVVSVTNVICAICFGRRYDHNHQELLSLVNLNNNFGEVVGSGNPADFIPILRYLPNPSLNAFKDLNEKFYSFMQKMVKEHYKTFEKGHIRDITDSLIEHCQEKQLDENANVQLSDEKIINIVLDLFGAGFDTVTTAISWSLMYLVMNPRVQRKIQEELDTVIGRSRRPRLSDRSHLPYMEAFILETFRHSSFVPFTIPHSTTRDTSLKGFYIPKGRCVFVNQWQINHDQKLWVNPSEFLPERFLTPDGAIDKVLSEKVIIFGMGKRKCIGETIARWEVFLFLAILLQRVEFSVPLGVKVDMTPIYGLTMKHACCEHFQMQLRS
In words: Inhibition of CYP1A1 signalling in human MCF7 cells assessed as reduction in CYP1A1 level incubated for 24 hrs by Western blot analysis. It is filed as ADME, cell-based. Particulars: mcf7, 24 h, at 1 to 4 nM, dose 1-4 nM. Put shortly: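 MCF-7 cells seeded 4 × 10⁵ per well, grown 24 h, then exposed to DMSO or 1, 2, 4 nM for 24 h; BAY 2416964 served as AhR antagonist reference. Lysates adjusted to 3 mg/mL protein by BCA, resolved on 4−20% SDS-PAGE, immunoblotted; AhR and CYP1A1 bands normalized to GAPDH. Three independent runs.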
For orientation: A western blot detects proteins with antibodies after separation by electrophoresis.

The target in series [7] is T2, Aryl hydrocarbon receptor (Homo sapiens, UniProt P35869).
T2 sequence (P35869 whole entry): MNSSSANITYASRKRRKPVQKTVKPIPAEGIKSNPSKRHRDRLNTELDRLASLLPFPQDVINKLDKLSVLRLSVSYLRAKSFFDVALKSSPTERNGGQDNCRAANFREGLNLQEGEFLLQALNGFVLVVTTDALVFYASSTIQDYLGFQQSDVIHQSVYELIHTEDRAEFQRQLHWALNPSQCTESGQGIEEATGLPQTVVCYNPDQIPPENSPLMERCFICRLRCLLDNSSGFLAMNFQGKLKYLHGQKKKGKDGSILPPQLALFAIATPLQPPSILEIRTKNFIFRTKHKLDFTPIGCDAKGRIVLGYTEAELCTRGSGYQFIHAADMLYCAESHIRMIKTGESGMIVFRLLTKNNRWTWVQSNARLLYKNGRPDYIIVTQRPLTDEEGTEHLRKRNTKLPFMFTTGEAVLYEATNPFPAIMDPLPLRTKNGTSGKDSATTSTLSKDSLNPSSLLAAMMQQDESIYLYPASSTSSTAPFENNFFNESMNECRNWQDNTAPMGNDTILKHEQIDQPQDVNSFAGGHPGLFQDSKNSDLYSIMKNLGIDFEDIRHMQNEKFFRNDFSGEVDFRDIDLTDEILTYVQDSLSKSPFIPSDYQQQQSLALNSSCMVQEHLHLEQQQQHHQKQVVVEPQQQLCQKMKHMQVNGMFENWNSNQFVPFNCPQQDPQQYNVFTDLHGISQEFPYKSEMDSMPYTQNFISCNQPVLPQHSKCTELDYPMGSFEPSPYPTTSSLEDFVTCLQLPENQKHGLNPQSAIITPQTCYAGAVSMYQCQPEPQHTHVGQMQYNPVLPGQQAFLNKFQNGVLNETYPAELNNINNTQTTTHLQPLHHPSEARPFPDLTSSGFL
In words: Inhibition of AhR signalling in human MCF7 cells assessed as reduction in AhR level at 2 nM incubated for 24 hrs in presence of DMBA by Western blot analysis. It counts as cell-based. The settings on record: mcf7, 24 h, 0.002 µM. Put shortly: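 MCF-7 treated with DMBA (400 nM), DMBA plus 2 nM, or 2 nM alone. AhR measured by Western blot relative to loading control; n = 3.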

The subject of series [8] is MCF7. In words: Induction of apoptosis in human MCF7 cells assessed as late apoptotic cells at 2 nM measured after 24 hrs in presence of DMBA by Annexin V-FITC and PI staining based flow cytometry assay (reference value: 1.5%). It counts as functional.
The test system of series [9] is MCF7. The series is described as follows: Induction of apoptosis in human MCF7 cells assessed as late apoptotic cells at 2 nM measured after 24 hrs by Annexin V-FITC and PI staining based flow cytometry assay (reference value: 2.06%). It counts as functional.

On to `Cc1nc(N(C)c2ccc3c(c2)cc(C)n3C)c2ccccc2n1`, for which the Activity entry in the series with MCF7 [1] was “Dose-Dependent Effect”; with MCF7 [2] it was 24.7%; in [3], “Non-Toxic”; in the series with MCF7 [4], 2.17%; in the series with MCF7 [5], 5.6%; with MCF7 [8] it was 22%. Moreover, in the series with MCF7 [9], the Activity is on record as 45.1%. In addition, the Migration rate at 0.002 µM with MCF7 [6] worked out at 3.78%. The IC50 (in general, the concentration needed to halve the response being measured) with L02 came out at 4.6 nM. The figures for the “inhibition (INH)” value (at Cytochrome P450 1A1; in series [7]) were “Dose-Dependent Effect” and “Active”, respectively.
